Key:
[1] = Inhibition of Hepatitis C virus genotype 1a H77 recombinant NS3/4A protease expressed in Escherichia coli BL21 (DE3) cell using Ac-Asp-Glu-Asp(EDANS)-Glu-Glu-Abu[C(O)-O]-Ala-Ser-Lys(DABCYL)-NH2 as substrate by FRET assay; design: species or system Hepatitis C virus (isolate H77)
Hepatitis C virus = assay: Antiviral activity against Hepatitis C virus genotype 1b Con1 after 4 days by cell-based replicon assay; format: functional, organism-based, Hepacivirus hominis; settings: isolate Con1, 96 h
[2] = Cytotoxicity against human HuH7 cells; format: cell-based; settings: Huh-7 cells
[3] = AUC in intraduodenally dosed Sprague-Dawley rat plasma measured over 4 hrs by LC/MS/MS analysis; format: ADME, organism-based; design: time < 4 hr, route intraduodenal; settings: Sprague-Dawley, plasma
In short: (§1)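 Abbreviated rat screen: surgically prepared rats were dosed intraduodenally. Plasma was sampled over 4 h, and liver was collected at the 4 h end point. Plasma was precipitated with two volumes of ACN plus internal standard. Liver was weighed and homogenized in 2 volumes of 20% Hanks buffered salt solution/80% ACN. Both were quantified by LC/MS/MS.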

Liver = assay: Drug uptake in intraduodenally dosed Sprague-Dawley rat liver measured per gm of tissue over 4 hrs by LC/MS/MS analysis; format: ADME, organism-based; settings: in vivo, other; in short: as §1

Row | SMILES | IC50 [1] | EC50 (Hepatitis C virus) | CC50 [2] | AUC at 4 h [3] | Drug uptake (Liver)
1 | C=C[C@@H]1C[C@]1(NC(=O)[C@@H]1C[C@@H](Oc2cc(-c3ccccc3)nc3cc(OC)ccc23)CN1C(=O)[C@@H](NC(=O)OC(C)(C)C)C(C)(C)C)C(=O)NS(C)(=O)=O | 36 nM | 600 nM | – | – | –
2 | C=C[C@@H]1C[C@]1(NC(=O)[C@@H]1C[C@@H](Oc2nccc3c(N4CCOCC4)cccc23)CN1C(=O)[C@@H](NC(=O)OC(C)(C)C)C(C)(C)C)C(=O)NS(=O)(=O)C1CC1 | 96 nM | 966 nM | > 100000 nM | – | –
3 | C=C[C@@H]1C[C@]1(NC(=O)[C@@H]1C[C@@H](Oc2cc(-c3ccccc3)nc3cc(OC)ccc23)CN1C(=O)[C@@H](N)C(C)(C)C)C(=O)NS(=O)(=O)C1CC1 | 30 nM | 860 nM | – | – | –
4 | C=C[C@@H]1C[C@]1(NC(=O)[C@@H]1C[C@@H](Oc2ncc(Cl)c3ccccc23)CN1C(=O)[C@@H](NC(=O)OC(C)(C)C)C(C)(C)C)C(=O)NS(=O)(=O)C1CC1 | 8 nM | 41 nM | 45000 nM | – | –
5 | C=C[C@@H]1C[C@]1(NC(=O)[C@@H]1C[C@@H](Oc2nccc3cc(C#N)ccc23)CN1C(=O)[C@@H](NC(=O)OC(C)(C)C)C(C)(C)C)C(=O)NS(=O)(=O)C1CC1 | 4 nM | 586 nM | > 100000 nM | – | –
6 | C=C[C@@H]1C[C@]1(NC(=O)[C@@H]1C[C@@H](Oc2nccc3cccc(C)c23)CN1C(=O)[C@@H](NC(=O)OC(C)(C)C)C(C)(C)C)C(=O)NS(=O)(=O)C1CC1 | 149 nM | 500 nM | > 100000 nM | – | –
7 | C=C[C@@H]1C[C@]1(NC(=O)[C@@H]1C[C@@H](Oc2ccc3ccccc3n2)CN1C(=O)[C@@H](NC(=O)OC(C)(C)C)C(C)(C)C)C(=O)NS(=O)(=O)C1CC1 | 23 nM | 268 nM | – | 0.279 µM·h | 52094 ng
8 | C=C[C@@H]1C[C@]1(NC(=O)[C@@H]1C[C@@H](Oc2nccc3cc(Cl)ccc23)CN1C(=O)[C@@H](NC(=O)OC(C)(C)C)C(C)(C)C)C(=O)NS(=O)(=O)C1CC1 | 36 nM | 833 nM | 44000 nM | – | –
9 | C=C[C@@H]1C[C@]1(NC(=O)[C@@H]1C[C@@H](Oc2nccc3cc(O)ccc23)CN1C(=O)[C@@H](NC(=O)OC(C)(C)C)C(C)(C)C)C(=O)NS(=O)(=O)C1CC1 | 3 nM | 67 nM | > 100000 nM | – | –
10 | C=C[C@@H]1C[C@]1(NC(=O)[C@@H]1C[C@@H](Oc2cc(-c3ccccc3)nc3cc(OC)ccc23)CN1C(=O)[C@@H](NC(=O)OC(C)(C)C)C(C)(C)C)C(=O)NS(=O)(=O)C1CCC1 | 7 nM | 29 nM | – | – | –
11 | C=C[C@@H]1C[C@]1(NC(=O)[C@@H]1C[C@@H](Oc2nccc3cc(-n4cccn4)ccc23)CN1C(=O)[C@@H](NC(=O)OC(C)(C)C)C(C)(C)C)C(=O)NS(=O)(=O)C1CC1 | 4 nM | 64 nM | 94000 nM | – | –
12 | C=C[C@@H]1C[C@]1(NC(=O)[C@@H]1C[C@@H](Oc2nccc3cc(C(=O)N(C)C)ccc23)CN1C(=O)[C@@H](NC(=O)OC(C)(C)C)C(C)(C)C)C(=O)NS(=O)(=O)C1CC1 | 476 nM | 11000 nM | > 100000 nM | – | –
13 | C=C[C@@H]1C[C@]1(NC(=O)[C@@H]1C[C@@H](Oc2ccncc2)CN1C(=O)[C@@H](NC(=O)OC(C)(C)C)C(C)(C)C)C(=O)NS(=O)(=O)C1CC1 | 84 nM | 25000 nM | – | – | –
14 | C=C[C@@H]1C[C@]1(NC(=O)[C@@H]1C[C@@H](Oc2cc(-c3ccccc3)nc3cc(OC)ccc23)CN1C(=O)[C@@H](NC(=O)OC(C)(C)C)C(C)(C)C)C(=O)NS(=O)(=O)C(C)C | 19 nM | 97 nM | – | – | –
15 | C=C[C@@H]1C[C@]1(NC(=O)[C@@H]1C[C@@H](Oc2cc(-c3ccccc3)nc3cc(OC)ccc23)CN1C(=O)[C@@H](NC(=O)OC(C)(C)C)C(C)(C)C)C(=O)NS(=O)(=O)CC | 6 nM | 133 nM | – | – | –
16 | C=C[C@@H]1C[C@]1(NC(=O)[C@@H]1C[C@@H](Oc2cc(-c3ccccc3)nc3cc(OC)ccc23)CN1C(=O)[C@@H](NC(=O)OC(C)(C)C)C(C)(C)C)C(=O)NS(=O)(=O)c1ccccc1 | 8 nM | 20 nM | – | – | –
17 | C=C[C@@H]1C[C@]1(NC(=O)[C@@H]1C[C@@H](Oc2nc(-c3ccccc3)cc3ccccc23)CN1C(=O)[C@@H](NC(=O)OC(C)(C)C)C(C)(C)C)C(=O)NS(=O)(=O)C1CC1 | 3 nM | 9 nM | 12000 nM | – | –
18 | C=C[C@@H]1C[C@]1(NC(=O)[C@@H]1C[C@@H](Oc2nccc3ccc(C)cc23)CN1C(=O)[C@@H](NC(=O)OC(C)(C)C)C(C)(C)C)C(=O)NS(=O)(=O)C1CC1 | 7 nM | 100 nM | 86000 nM | – | –
19 | C=C[C@@H]1C[C@]1(NC(=O)[C@@H]1C[C@@H](Oc2cc(-c3ccccc3)nc3cc(OC)ccc23)CN1C(=O)[C@@H](NC(=O)OC(C)(C)C)C(C)(C)C)C(=O)NS(=O)(=O)C1CCCCC1 | 149 nM | 210 nM | – | – | –
20 | C=C[C@@H]1C[C@]1(NC(=O)[C@@H]1C[C@@H](Oc2cc(-c3ccccc3)nc3cc(OC)ccc23)CN1C(=O)CNC(=O)OC(C)(C)C)C(=O)NS(=O)(=O)C1CC1 | 16 nM | 893 nM | – | – | –
21 | C=C[C@@H]1C[C@]1(NC(=O)[C@@H]1C[C@@H](Oc2ccnc3cc(OC)ccc23)CN1C(=O)[C@@H](NC(=O)OC(C)(C)C)C(C)(C)C)C(=O)NS(=O)(=O)C1CC1 | 5 nM | 26 nM | – | 0.015 µM·h | 620 ng
22 | COc1ccc2c(O[C@@H]3C[C@@H](C(=O)NC4(C(=O)NS(=O)(=O)C5CC5)CC4)N(C(=O)[C@@H](NC(=O)OC(C)(C)C)C(C)(C)C)C3)cc(-c3ccccc3)nc2c1 | 12 nM | 437 nM | – | – | –
23 | C=C[C@@H]1C[C@]1(NC(=O)[C@@H]1C[C@@H](Oc2cc(-c3ccccc3)nc3cc(OC)ccc23)CN1C(=O)[C@@H](NC(=O)OC)C(C)(C)C)C(=O)NS(=O)(=O)C1CC1 | 1 nM | 32 nM | – | 0.009 µM·h | 156 ng
24 | C=C[C@@H]1C[C@]1(NC(=O)[C@@H]1C[C@@H](Oc2nccc3cc(C)ccc23)CN1C(=O)[C@@H](NC(=O)OC(C)(C)C)C(C)(C)C)C(=O)NS(=O)(=O)C1CC1 | 4 nM | 100 nM | 92000 nM | – | –
25 | C=C[C@@H]1C[C@]1(NC(=O)[C@@H]1C[C@@H](Oc2nccc3cc(C(C)(C)C)ccc23)CN1C(=O)[C@@H](NC(=O)OC(C)(C)C)C(C)(C)C)C(=O)NS(=O)(=O)C1CC1 | 31 nM | 209 nM | 15000 nM | – | –
26 | C=C[C@@H]1C[C@]1(NC(=O)[C@@H]1C[C@@H](Oc2ccnc(-c3ccccc3)c2)CN1C(=O)[C@@H](NC(=O)OC(C)(C)C)C(C)(C)C)C(=O)NS(=O)(=O)C1CC1 | 10 nM | 267 nM | – | – | 319 ng
27 | C=C[C@@H]1C[C@]1(NC(=O)[C@@H]1C[C@@H](Oc2cc(-c3ccccc3)nc3cc(OC)ccc23)CN1C(=O)[C@@H](NC(=O)OC(C)(C)C)C(C)(C)C)C(=O)NS(=O)(=O)C1CCCC1 | 71 nM | 170 nM | – | – | –
28 | C=C[C@@H]1C[C@]1(NC(=O)[C@@H]1C[C@H](Oc2nccc3cc(OC)ccc23)CN1C(=O)[C@@H](NC(=O)OC(C)(C)C)C(C)(C)C)C(=O)NS(=O)(=O)C1CC1 | 5000 nM | – | – | 0.25 µM·h | 3058 ng
29 | C=C[C@@H]1C[C@]1(NC(=O)[C@@H]1C[C@@H](Oc2nccc3c(F)cccc23)CN1C(=O)[C@@H](NC(=O)OC(C)(C)C)C(C)(C)C)C(=O)NS(=O)(=O)C1CC1 | 55 nM | 94 nM | > 100000 nM | – | –
